Source: PubChem BioAssay
ALR H2O2 inh – inhibitors of human sulfhydryl oxidase ALR | actives 3.8% (n = 290,000) | P55789 | inhibition, % (concentration not given with the values) | purified ALR, DTT oxidation, H2O2 HRP-luminol luminescence;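 active = mean replicate inhibition above about 79%, with every replicate also reaching it, limit read from the data; inconclusive = only one of the two criteria met; inactive = mean below limit and not every replicate reaching it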
Target sequence (P55789 whole entry, looked up): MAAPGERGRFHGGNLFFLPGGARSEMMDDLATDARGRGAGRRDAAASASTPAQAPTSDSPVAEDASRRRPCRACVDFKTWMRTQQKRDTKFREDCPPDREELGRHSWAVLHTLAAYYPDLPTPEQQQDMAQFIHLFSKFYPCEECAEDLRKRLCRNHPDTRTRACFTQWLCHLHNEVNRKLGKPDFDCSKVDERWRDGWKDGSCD
core dimer inh – blocks dimerization of HCV core protein; TR-FRET GST/Flag-core106 dimerization, 1536-well; inhibition, % at 5 µM; actives 0.33% (n = 300,000); AID 1899;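 active = inhibition above the mean of all tested compounds plus 3 SD, set per screening campaign, cut at about 45% in these data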
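Assay system: Tagged HCV core106 pair (GST and Flag) | Buffer or medium: KF-containing HEPES buffer, pH 7.45, DTT, CHAPS, BSA | Also added: Eu donor and XL665 acceptor anti-tag antibodies | Dosing: One concentration, 5 µM, in 0.5% DMSO | Timing: 4 h at 22.5 °C | Technique: TR-FRET 671 and 617 nm emission | Repeats: Singlicate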
HSF1 inh – HSF1 inhibition | NIH3T3-HGL HSE-luciferase, MG132-induced, luminescence 8 h; hits give low values | activity change, negative = inhibition, % at 7.5 µM (by protocol) | actives 0.77% (n = 300,000) | AID 2098;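 active = more than half of replicate wells show activity change below -50%, luminescence cut by over half; inconclusive = some wells, but at most half, below -50%; inactive = no replicate well below -50%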;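 also: luciferase reports HSF-1 transcriptional activity via heat shock element; 0% = median of DMSO wells and -100% = zero luminescence signal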
HSF1 activator – increases HSF-1 driven luciferase reporter signal. NIH3T3-HGL HSF-1 luciferase reporter, MG132, 8 h; 100% = twice DMSO control signal. activation, % at 9 µM. actives 1.7% (n = 300,000). AID 504408;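 active = mean replicate activation of at least 50% with a set share of replicates each reaching 50%; inconclusive = only one of those two conditions met; inactive = mean below 50% and too few replicates reaching it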;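 also: 0% = median of the neutral control wells and 100% = twice that signal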
PHOSPHO1 inh – PHOSPHO1 (human) inhibition; Q8TCT1; recombinant PHOSPHO1, absorbance phosphatase assay; inhibition, % at 13.3 µM; actives 1.1% (n = 290,000); in the data active = inhibition above about 60%
Target sequence (Q8TCT1 whole entry, looked up): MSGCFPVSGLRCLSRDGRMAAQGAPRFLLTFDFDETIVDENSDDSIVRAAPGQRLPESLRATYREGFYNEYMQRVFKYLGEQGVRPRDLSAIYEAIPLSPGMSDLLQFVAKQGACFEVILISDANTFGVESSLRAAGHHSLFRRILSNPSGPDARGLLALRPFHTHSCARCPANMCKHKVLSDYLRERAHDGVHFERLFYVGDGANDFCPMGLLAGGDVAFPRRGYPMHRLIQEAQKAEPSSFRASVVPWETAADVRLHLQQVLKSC
AI-2 QS modul – Vibrio harveyi AI-2 quorum sensing modulation; actives 0.4% (n = 300,000); Vibrio harveyi JMH597 AI-2 luminescence/OD600 ratio, 9 h; hits give low values; strain lacks LuxN and CqsS sensors; 0 = neutral-control median; activity change, % at 7.5 µM; in the data active = activity change below about -75%, passing the limit was not always enough; inconclusive = no clear call, values can overlap the other calls;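 also: luminescence divided by OD600 gain over 9 h not by final OD600 alone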
Starred values were filed as active, the others as inactive. In the library only some 6.8% were active in any assay of this set; here they are far more common.

`Cc1nc2cccc(C(=O)Oc3ccc([N+](=O)[O-])cc3)c2o1` gave ALR H2O2 inh 97*, core dimer inh 1, HSF1 inh 8, HSF1 activator 12, PHOSPHO1 inh 8 and AI-2 QS modul 18.
Screening Cc1ccnc(SCC(=O)Nc2sccc2C#N)n1 returned ALR H2O2 inh -4, core dimer inh 8, HSF1 inh 0, HSF1 activator -5, PHOSPHO1 inh 17 and AI-2 QS modul -11.
CCOC(=O)N1CCN(C(=O)Cc2ccsc2)CC1 was read as ALR H2O2 inh -3, core dimer inh -6, HSF1 inh -8, HSF1 activator 11, PHOSPHO1 inh 32 and AI-2 QS modul 11.
`O=C(COC(=O)c1ccc(O)cc1O)Nc1cccc2ccccc12` gave ALR H2O2 inh 4.
Screening O=C(Nc1ccc2ccccc2n1)c1ccccc1Cl returned core dimer inh -6, HSF1 inh 28, HSF1 activator 61*, PHOSPHO1 inh -6 and AI-2 QS modul 2.
For O=C(NC1CCCC1)C(c1ccccc1)N(Cc1cccnc1)C(=O)Cc1cccs1 (stereo not drawn) the results were ALR H2O2 inh -31, core dimer inh -1, HSF1 inh 17, HSF1 activator 55*, PHOSPHO1 inh 18 and AI-2 QS modul 20.
Screening CSc1ccc(/C=C(\C(=O)O)c2ccc(S(=O)(=O)N3CCCC3)s2)cc1 returned ALR H2O2 inh 6.
`N#Cc1c2n(c3c(=O)n(Cc4ccc(Cl)cc4)cnc13)CCCCC2` gave core dimer inh 22, HSF1 inh -2, HSF1 activator 14, PHOSPHO1 inh -7 and AI-2 QS modul 32.
For CC(C)(C)C(=O)Nc1cccc(-c2cc(-c3c(Cl)cccc3Cl)no2)c1 the results were ALR H2O2 inh 17, core dimer inh 8, HSF1 inh 19, HSF1 activator 54*, PHOSPHO1 inh 25 and AI-2 QS modul 4.
For CCOC(=O)Cc1nnc2c(Nc3ccccc3F)nc3nonc3n12 the results were core dimer inh -1, HSF1 inh -74*, HSF1 activator -79, PHOSPHO1 inh 13 and AI-2 QS modul 14.
Cc1ccccc1CN1C(=O)c2ccccc2Sc2ccc(C(=O)NCCN3CCOCC3)cc21 was read as ALR H2O2 inh -3, core dimer inh -7, HSF1 inh 27, HSF1 activator 60*, PHOSPHO1 inh 18 and AI-2 QS modul -17.
Clc1nc(Nc2ccccc2)nc(Nc2ccccc2)n1 was read as ALR H2O2 inh 11, core dimer inh -1, HSF1 inh 18, HSF1 activator 25, PHOSPHO1 inh -12 and AI-2 QS modul -3.
Cc1onc(-c2ccccc2Cl)c1C(=O)NCC1CCCO1 (stereo not drawn) was read as ALR H2O2 inh -8, core dimer inh 1, HSF1 inh 4, HSF1 activator -4, PHOSPHO1 inh 7 and AI-2 QS modul 27.
For O=C(CSCc1nc2ccccc2[nH]1)Nc1ccc2ccccc2c1 the results were ALR H2O2 inh 99*, core dimer inh -2, HSF1 inh -2, HSF1 activator 5, PHOSPHO1 inh 14 and AI-2 QS modul 4.
Screening COC(=O)CN1C(=O)S/C(=C/c2ccc(N3CCCCC3)o2)C1=O returned ALR H2O2 inh 69, core dimer inh -27, HSF1 inh -5, HSF1 activator 33, PHOSPHO1 inh -149 and AI-2 QS modul 3.
`CCN1C(=O)/C(=C2/C=Cc3ccccc3N2C)OC1=S` gave ALR H2O2 inh -19, core dimer inh -14, HSF1 inh 15, HSF1 activator 29, PHOSPHO1 inh 65* and AI-2 QS modul 9.
`COc1ccc(-n2c(Cc3ccccc3)nnc2SCc2ccc([N+](=O)[O-])cc2)cc1` gave ALR H2O2 inh -4, core dimer inh 10, HSF1 inh 16, HSF1 activator 29, PHOSPHO1 inh -18 and AI-2 QS modul 53.
Screening COc1cc2c(cc1O)CCN(C(=O)CSc1nncn1C)[C@@H]2C returned ALR H2O2 inh 82*.
`Brc1ccc(-c2csc(-c3c[nH]c4ccccc34)n2)cc1` gave ALR H2O2 inh -4, core dimer inh 18, HSF1 inh 9, HSF1 activator 24, PHOSPHO1 inh 21 and AI-2 QS modul 3.
`Cn1c(CSCc2ccc(Cl)cc2)n[nH]c1=S` gave ALR H2O2 inh 94*, core dimer inh 0, HSF1 inh 2, HSF1 activator -13, PHOSPHO1 inh 48 and AI-2 QS modul -24.
Cc1ccc(NC(=O)/C(C#N)=C/c2cccs2)c(C)c1 was read as ALR H2O2 inh 12, core dimer inh 0, HSF1 inh 28, HSF1 activator 53*, PHOSPHO1 inh -3 and AI-2 QS modul 27.
For Cc1ccc(/C=N\Nc2nc3ccc(Cl)cc3[nH]2)o1 the results were ALR H2O2 inh 95*, core dimer inh -44, HSF1 inh 27, HSF1 activator inconclusive, PHOSPHO1 inh 22 and AI-2 QS modul 13.
`CCN(C[C@H]1N[C@@](Cc2ccccc2)(C(=O)OC)[C@H]2C(=O)N(C)C(=O)[C@@H]12)C(=O)Nc1ccc(C(F)(F)F)cc1` gave ALR H2O2 inh -7.
For O=C(CCS(=O)(=O)c1cc(Br)cc2c1N(C(=O)C1CC1)CC2)N1CCN(c2ccccn2)CC1 the results were core dimer inh 3, HSF1 inh -2, HSF1 activator 27, PHOSPHO1 inh 8 and AI-2 QS modul 2.
For COc1ccc(S(=O)(=O)Nc2cc3c4c(oc3c3ccccc23)CCCC4=O)cc1 the results were ALR H2O2 inh -13, core dimer inh 14, HSF1 inh 39, HSF1 activator 56*, PHOSPHO1 inh 7 and AI-2 QS modul 25.
For CCN(CC)CCn1c2c(c(SCC(=O)Nc3ccccc3Cl)nc1=O)CCC2 the results were ALR H2O2 inh 44, core dimer inh -4, HSF1 inh -1, HSF1 activator 3 and AI-2 QS modul 12.
`Cc1ccc(NC2=C(Cl)C(=O)OC2OC(=O)c2ccco2)c(C)c1` (stereo not drawn) gave ALR H2O2 inh 99*, core dimer inh -2, HSF1 inh 9, HSF1 activator 26 and AI-2 QS modul 20.
COC(=O)c1ccccc1NC(=O)NCc1cccnc1 was read as ALR H2O2 inh -5, core dimer inh -10, HSF1 inh -1, HSF1 activator 0, PHOSPHO1 inh 10 and AI-2 QS modul 17.
`O=C(NC(=S)NCCC1=CCCCC1)c1ccco1` gave ALR H2O2 inh -8, core dimer inh -1, HSF1 inh 27, HSF1 activator 62*, PHOSPHO1 inh 28 and AI-2 QS modul 20.
